Measured values from ChEMBL document CHEMBL1124824, “Synthesis and biological activity of atrial natriuretic factor analogues: effect of modifications to the disulfide bridge” (J Med Chem, 1990).
Starred links: 1 amine or outer side, 2 acyl side, 3 side chain; linkers in the order of their positions; H or OH if unused. Positions of bridges follow the written chain, without caps; N, C: chain ends. Non-standard residues stand in square brackets, D forms with d. Residues, ends and D or L forms follow the SMILES beside them. βAsp = O=C(O)[C@H](CC(=O)[*:2])N[*:1]; Asu = N[C@@H](CCCCCC(=O)O)C(=O)O; Pen = CC(C)(S)[C@H](N)C(=O)O; hCys = N[C@@H](CCS)C(=O)O; X2 = O=C(CCC[*:2])[*:1]; X1 = O=C(CC[*:2])[*:1]; CO = O=C([*:1])[*:2]

Columns and labels:
Oryctolagus cuniculus = species: Oryctolagus cuniculus; assay: Compound was tested for the inhibition of the stimulated contractions of the superfused rabbit thoracic aortic rings.; type: functional, Aorta
Outline: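 Rabbit thoracic aorta rings (4 mm) were held isometrically at 10-g resting tension, superfused and precontracted with phenylephrine. Test peptide was added to the superfusate above the tissue in successively higher doses after each recovery. Doses were based on peptide content. EC50 came from the dose-response curve, mean of three determinations ± SEM.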

[1] = target: T1, Atrial natriuretic peptide receptor 2 (Bos taurus, UniProt P46197); assay: Binding affinity was determined based on the displacement of [125]r-ANF (99-126) from binding sites on bovine adrenal zona glomerulosa cell membranes (Atrionatriuretic peptide receptor B)
T1 sequence (P46197 whole entry): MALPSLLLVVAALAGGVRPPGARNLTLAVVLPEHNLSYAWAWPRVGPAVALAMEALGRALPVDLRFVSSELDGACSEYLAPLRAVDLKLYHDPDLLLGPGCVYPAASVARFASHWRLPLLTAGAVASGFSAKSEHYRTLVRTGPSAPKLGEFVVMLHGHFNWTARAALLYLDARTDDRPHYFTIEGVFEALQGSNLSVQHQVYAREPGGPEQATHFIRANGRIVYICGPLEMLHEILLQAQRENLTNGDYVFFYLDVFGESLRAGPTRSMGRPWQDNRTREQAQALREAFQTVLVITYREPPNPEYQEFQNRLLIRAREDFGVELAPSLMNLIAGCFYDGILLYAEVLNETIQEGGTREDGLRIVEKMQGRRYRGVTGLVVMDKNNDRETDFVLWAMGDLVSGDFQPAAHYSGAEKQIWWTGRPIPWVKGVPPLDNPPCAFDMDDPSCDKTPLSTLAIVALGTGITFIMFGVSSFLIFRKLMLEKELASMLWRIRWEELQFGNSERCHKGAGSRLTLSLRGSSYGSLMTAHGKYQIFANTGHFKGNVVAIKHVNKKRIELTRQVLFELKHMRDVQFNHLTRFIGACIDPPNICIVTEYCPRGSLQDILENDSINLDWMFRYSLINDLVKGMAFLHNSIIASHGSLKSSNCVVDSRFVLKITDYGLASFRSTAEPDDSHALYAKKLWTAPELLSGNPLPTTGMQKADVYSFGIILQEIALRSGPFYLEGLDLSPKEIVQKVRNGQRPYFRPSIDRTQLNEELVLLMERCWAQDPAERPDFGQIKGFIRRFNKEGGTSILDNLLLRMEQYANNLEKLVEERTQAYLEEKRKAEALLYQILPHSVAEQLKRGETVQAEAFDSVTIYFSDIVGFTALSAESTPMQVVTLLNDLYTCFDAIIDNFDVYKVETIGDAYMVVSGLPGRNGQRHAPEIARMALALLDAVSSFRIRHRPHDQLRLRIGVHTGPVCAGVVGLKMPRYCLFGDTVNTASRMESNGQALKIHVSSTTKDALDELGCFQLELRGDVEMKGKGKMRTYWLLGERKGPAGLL

[2] = target: T2, Atrial natriuretic peptide receptor 3 (Mus musculus, UniProt P70180); assay: Binding affinity was determined based on the displacement of [125]r-ANF (99-126) from binding sites on mouse fibroblasts (NIH 3T3) cells (Atrionatriuretic peptide receptor C).
T2 sequence (P70180 whole entry): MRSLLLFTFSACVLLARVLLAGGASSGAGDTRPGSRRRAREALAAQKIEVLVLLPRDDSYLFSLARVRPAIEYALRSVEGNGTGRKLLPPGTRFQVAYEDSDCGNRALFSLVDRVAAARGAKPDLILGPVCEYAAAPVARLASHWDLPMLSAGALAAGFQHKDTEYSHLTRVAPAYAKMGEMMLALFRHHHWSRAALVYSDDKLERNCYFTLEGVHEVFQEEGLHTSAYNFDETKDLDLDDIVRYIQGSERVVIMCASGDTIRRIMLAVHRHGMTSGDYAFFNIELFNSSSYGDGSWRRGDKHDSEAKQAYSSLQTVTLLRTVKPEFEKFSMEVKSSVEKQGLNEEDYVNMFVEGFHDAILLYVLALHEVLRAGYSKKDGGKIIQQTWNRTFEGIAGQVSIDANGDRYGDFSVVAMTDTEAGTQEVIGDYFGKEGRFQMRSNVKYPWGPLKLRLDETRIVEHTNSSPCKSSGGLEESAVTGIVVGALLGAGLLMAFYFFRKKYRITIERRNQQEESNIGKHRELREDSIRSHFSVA

Rattus norvegicus [3] = species: Rattus norvegicus; assay: Compound was tested for antihypertensive activity in 5/6 nephrectomized rats.; type: functional
Outline: (§1)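 Rats were anesthetized with halothane after skin infiltration with 2% lidocaine, and the femoral artery and vein were cannulated. After recovery, arterial pressure was recorded. A saline control period was followed by i.v. infusion in 30-min steps at 0.1, 0.2, 0.5 and 1.0 μg/kg per min (70 μL/kg per min). Hydralazine (100 μg/kg per min) was given for standardization. ED50 is in nmol/kg per min, from six animals.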

Rattus norvegicus [4] = species: Rattus norvegicus; assay: Compound was tested for the K+ excretion for treated over control animals; type: functional
Outline: (§2)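 Male Sprague-Dawley rats (300-325 g) under halothane/lidocaine had femoral artery, femoral vein and bladder cannulated. After at least 1 h of recovery in restraint, they received Ringer's (1.2 mL/h), with 10-min urine collections over a 30-min control period. Infusion of 0.5 μg/kg per min for 30 min and a 30-min Ringer's recovery followed. Na+, K+ and Cl- were measured with an electrolyte analyzer, reported as treated minus control μmol/sample. Volume ratio is treated/control over three consecutive 10-min samples, six animals.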

Rattus norvegicus [5] = species: Rattus norvegicus; assay: Compound was tested for the Na+ excretion for treated over control animals; type: functional; outline: as §2
Rattus norvegicus [6] = species: Rattus norvegicus; assay: Compound was tested for antihypertensive activity in DOCA nephrectomized rats.; type: functional; outline: as §1

Compound | EC50 (Oryctolagus cuniculus) | IC50 [1] | IC50 [2] | ED50 (Rattus norvegicus [3]) | Electrolyte excretion (Rattus norvegicus [4]) | Electrolyte excretion (Rattus norvegicus [5]) | ED50 (Rattus norvegicus [6])
CC[C@H](C)[C@@H]1NC(=O)[C@H](CCCN=C(N)N)NC(=O)[C@H](CC(=O)O)NC(=O)[C@H]([C@@H](C)CC)NC(=O)[C@H](CCCN=C(N)N)NC(=O)CNC(=O)CNC(=O)[C@H](Cc2ccccc2)NC(=O)CCC=CC[C@@H](C(=O)N[C@@H](CC(N)=O)C(=O)N[C@@H](CO)C(=O)N[C@@H](Cc2ccccc2)C(=O)N[C@@H](CCCN=C(N)N)C(=O)N[C@@H](Cc2ccc(O)cc2)C(=O)O)NC(=O)CNC(=O)[C@H](CC(C)C)NC(=O)CNC(=O)[C@H](CO)NC(=O)[C@H](CCC(N)=O)NC(=O)[C@H](C)NC(=O)CNC1=O | 5.5e-10 M 50ul-1 | 51 nM | 0.63 nM | – | – | – | –
CC[C@H](C)[C@@H]1NC(=O)[C@H](CCCN=C(N)N)NC(=O)[C@H](CC(=O)O)NC(=O)[C@H]([C@@H](C)CC)NC(=O)[C@H](CCCN=C(N)N)NC(=O)CNC(=O)CNC(=O)[C@H](Cc2ccccc2)NC(=O)CCCSC[C@@H](C(=O)N[C@@H](CC(N)=O)C(=O)N[C@@H](CO)C(=O)N[C@@H](Cc2ccccc2)C(=O)N[C@@H](CCCN=C(N)N)C(=O)N[C@@H](Cc2ccc(O)cc2)C(=O)O)NC(=O)CNC(=O)[C@H](CC(C)C)NC(=O)CNC(=O)[C@H](CO)NC(=O)[C@H](CCC(N)=O)NC(=O)[C@H](C)NC(=O)CNC1=O (FGGRIDRIGAQSGLGCNSFRY-OH; linker N-16 via X2) | 2.6e-10 M 50ul-1 | 6.17 nM | 0.56 nM | – | – | – | –
CC[C@H](C)[C@@H]1NC(=O)[C@H](CCCN=C(N)N)NC(=O)[C@H](CC(=O)O)NC(=O)[C@H]([C@@H](C)CC)NC(=O)[C@H](CCCN=C(N)N)NC(=O)CNC(=O)CNC(=O)[C@H](Cc2ccccc2)NC(=O)CCCCC[C@@H](C(=O)N[C@@H](CC(N)=O)C(=O)N[C@@H](CO)C(=O)N[C@@H](Cc2ccccc2)C(=O)N[C@@H](CCCN=C(N)N)C(=O)N[C@@H](Cc2ccc(O)cc2)C(=O)O)NC(=O)CNC(=O)[C@H](CC(C)C)NC(=O)CNC(=O)[C@H](CO)NC(=O)[C@H](CCC(N)=O)NC(=O)[C@H](C)NC(=O)CNC1=O (FGGRIDRIGAQSGLG[Asu]NSFRY-OH; lactam N-16) | 4.8e-10 M 50ul-1 | 28.8 nM | 0.78 nM | – | – | – | –
CC[C@H](C)[C@@H]1NC(=O)[C@H](CCCN=C(N)N)NC(=O)[C@H](CC(=O)O)NC(=O)[C@H]([C@@H](C)CC)NC(=O)[C@H](CCCN=C(N)N)NC(=O)CNC(=O)CNC(=O)[C@H](Cc2ccccc2)NC(=O)CCCSC(C)(C)[C@@H](C(=O)N[C@@H](CC(N)=O)C(=O)N[C@@H](CO)C(=O)N[C@@H](Cc2ccccc2)C(=O)N[C@@H](CCCN=C(N)N)C(=O)N[C@@H](Cc2ccc(O)cc2)C(=O)O)NC(=O)CNC(=O)[C@H](CC(C)C)NC(=O)CNC(=O)[C@H](CO)NC(=O)[C@H](CCC(N)=O)NC(=O)[C@H](C)NC(=O)CNC1=O (FGGRIDRIGAQSGLG[Pen]NSFRY-OH; linker N-16 via X2) | 6.8e-10 M 50ul-1 | 7.8 nM | 0.35 nM | – | – | – | –
CC[C@H](C)[C@@H]1NC(=O)[C@H](CCCN=C(N)N)NC(=O)[C@H](CC(=O)O)NC(=O)[C@H]([C@@H](C)CC)NC(=O)[C@H](CCCN=C(N)N)NC(=O)CNC(=O)CNC(=O)[C@H](Cc2ccccc2)NC(=O)CCSCC[C@@H](C(=O)N[C@@H](CC(N)=O)C(=O)N[C@@H](CO)C(=O)N[C@@H](Cc2ccccc2)C(=O)N[C@@H](CCCN=C(N)N)C(=O)N[C@@H](Cc2ccc(O)cc2)C(=O)O)NC(=O)CNC(=O)[C@H](CC(C)C)NC(=O)CNC(=O)[C@H](CO)NC(=O)[C@H](CCC(N)=O)NC(=O)[C@H](C)NC(=O)CNC1=O (FGGRIDRIGAQSGLG[hCys]NSFRY-OH; linker N-16 via X1) | 3.5e-10 M 50ul-1 | 7.8 nM | 0.21 nM | – | – | – | –
CC[C@H](C)[C@@H]1NC(=O)[C@H](CCCN=C(N)N)NC(=O)[C@H](CC(=O)O)NC(=O)[C@H]([C@@H](C)CC)NC(=O)[C@H](CCCN=C(N)N)NC(=O)CNC(=O)CNC(=O)[C@H](Cc2ccccc2)NC(=O)[C@@H](NC(=O)[C@H](CO)NC(=O)[C@@H](N)CO)CSSC[C@@H](C(=O)N[C@@H](CC(N)=O)C(=O)N[C@@H](CO)C(=O)N[C@@H](Cc2ccccc2)C(=O)N[C@@H](CCCN=C(N)N)C(=O)N[C@@H](Cc2ccc(O)cc2)C(=O)O)NC(=O)CNC(=O)[C@H](CC(C)C)NC(=O)CNC(=O)[C@H](CO)NC(=O)[C@H](CCC(N)=O)NC(=O)[C@H](C)NC(=O)CNC1=O (H-SSCFGGRIDRIGAQSGLGCNSFRY-OH; disulfide 3-19) [listing 1 of 2 here] | – | 1.37 nM | 0.35 nM | – | – | – | –
CC[C@H](C)[C@@H]1NC(=O)[C@H](CCCN=C(N)N)NC(=O)[C@H](CC(=O)O)NC(=O)[C@H]([C@@H](C)CC)NC(=O)[C@H](CCCN=C(N)N)NC(=O)CNC(=O)CNC(=O)[C@H](Cc2ccccc2)NC(=O)[C@@H](NC(=O)[C@H](CO)NC(=O)[C@@H](N)CO)CSSC[C@@H](C(=O)N[C@@H](CC(N)=O)C(=O)N[C@@H](CO)C(=O)N[C@@H](Cc2ccccc2)C(=O)N[C@@H](CCCN=C(N)N)C(=O)N[C@@H](Cc2ccc(O)cc2)C(=O)O)NC(=O)CNC(=O)[C@H](CC(C)C)NC(=O)CNC(=O)[C@H](CO)NC(=O)[C@H](CCC(N)=O)NC(=O)[C@H](C)NC(=O)CNC1=O (H-SSCFGGRIDRIGAQSGLGCNSFRY-OH; disulfide 3-19) [listing 2 of 2 here] | 8.9e-11 M 50ul-1 | – | – | – | – | – | –
CC[C@H](C)[C@H](NC(=O)[C@H](CCCN=C(N)N)NC(=O)[C@H](CC(=O)O)NC(=O)[C@@H](NC(=O)[C@H](CCCN=C(N)N)NC(=O)CNC(=O)CNC(=O)[C@H](Cc1ccccc1)NC(=O)N[C@@H](CC(=O)OC)C(=O)O)[C@@H](C)CC)C(=O)NCC(=O)N[C@@H](C)C(=O)N[C@@H](CCC(N)=O)C(=O)N[C@@H](CO)C(=O)NCC(=O)N[C@@H](CC(C)C)C(=O)NCC(=O)N[C@@H](CS)C(=O)N[C@@H](CC(N)=O)C(=O)N[C@@H](CO)C(=O)N[C@@H](Cc1ccccc1)C(=O)N[C@@H](CCCN=C(N)N)C(=O)N[C@@H](Cc1ccc(O)cc1)C(=O)O ({OMe-βAsp-CO}-FGGRIDRIGAQSGLGCNSFRY-OH) | 1.4e-10 M 50ul-1 | 8.67 nM | – | >2 nM/min/kg | 23.5 uM sample-1 | 38.1 uM sample-1 | >4 nM/min/kg
